# High-throughput results (PubChem BioAssay)
# SUMO HTRF inh: inhibitors of human SUMOylation (UBC9) | inhibition, % at 35 µM | AID 2006 | P63279 | HTRF SUMOylation assay, SAE1/SAE2 + UBC9, in vitro | hit rate 0.36% among 290,000; in the data active = inhibition above about 50%, passing the limit was not always enough
# Target sequence (P63279 whole entry, looked up): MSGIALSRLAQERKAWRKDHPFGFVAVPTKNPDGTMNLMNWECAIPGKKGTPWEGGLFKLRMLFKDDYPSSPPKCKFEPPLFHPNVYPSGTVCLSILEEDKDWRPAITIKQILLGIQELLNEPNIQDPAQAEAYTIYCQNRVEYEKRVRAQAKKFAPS
# IMP-1 inh: inhibitors of Pseudomonas aeruginosa IMP-1 metallo-beta-lactamase; purified IMP-1, nitrocefin hydrolysis, epi-absorbance fluorescence; inhibition, % at 5.6 µM; hit rate 0.45% among 290,000; AID 1556;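 active = inhibition above the mean plus 3 SD of all compounds in the same screening run, cut at about 4.5% in these data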;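 note: 0% = IMP-1 with DMSO and 100% = DMSO wells lacking enzyme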
#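 assay system = purified recombinant IMP-1 metallo-beta-lactamase enzyme | schedule = 15 min preincubation plus 25 min reaction at 25 °C | signal = Epi-absorbance fluorescence, 480 nm excitation, 530 nm emission | read-out basis = percent inhibition from optical density relative to buffer-blank wells | controls = IMP-1 with DMSO as 0%, enzyme-free DMSO as 100%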
# HCV core dimer: blocks dimerization of HCV core protein; TR-FRET GST/Flag-core106 dimerization, 1536-well; hit rate 0.33% among 300,000; inhibition, % at 5 µM;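 active = inhibition above the mean of all tested compounds plus 3 SD, set per screening campaign, cut at about 45% in these data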
#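 test system = GST/Flag-tagged HCV core106 proteins | probe or stimulus = Eu donor and XL665 acceptor anti-tag antibodies | times = compound-protein-antibody incubation 4 h at 22.5 °C | signal = TR-FRET, excitation 340 nm, emission 617 and 671 nm | measure = percent inhibition of core106 dimerization signal | controls = wells lacking GST-core106 and wells with excess unlabelled core106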
# VIM-2 inhibitor: inhibitors of Pseudomonas aeruginosa VIM-2 metallo-beta-lactamase; purified VIM-2, nitrocefin hydrolysis, epi-absorbance fluorescence; hit rate 0.89% among 290,000; AID 1527; inhibition, % at 5.6 µM;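 active = inhibition above the mean of all tested compounds plus 3 SD, cutoff set per screening run, cut at about 7.5% in these data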;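 note: red hydrolysis product quenches plate fluorescence so inhibitors raise well fluorescence; 0% = enzyme with DMSO and 100% = DMSO without enzyme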
# PHOSPHO1 block: inhibitors of human PHOSPHO1 phosphatase; Q8TCT1; hit rate 1.1% among 290,000; recombinant PHOSPHO1, absorbance phosphatase assay; inhibition, % at 13.3 µM; in the data active = inhibition above about 60%
# Target sequence (Q8TCT1 whole entry, looked up): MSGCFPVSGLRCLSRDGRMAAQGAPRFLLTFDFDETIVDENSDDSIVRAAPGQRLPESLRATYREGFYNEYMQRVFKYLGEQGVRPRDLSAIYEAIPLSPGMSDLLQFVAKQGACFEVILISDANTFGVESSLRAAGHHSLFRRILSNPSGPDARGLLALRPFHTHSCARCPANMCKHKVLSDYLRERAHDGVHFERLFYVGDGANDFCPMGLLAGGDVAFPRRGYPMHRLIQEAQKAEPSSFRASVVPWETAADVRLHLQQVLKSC
# HCV NS3 hel inh: HCV NS3 helicase inhibition; NS3 helicase DNA unwinding, Cy5 molecular beacon fluorescence; inhibition, % at 10.9 µM; hit rate 0.56% among 290,000; AID 1800;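 active = inhibition above the mean of all tested compounds plus 3 SD, set per campaign, cut at about 35% in these data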;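 note: 0% = DMSO wells and 100% = thioflavine S control wells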
#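 Control set: DMSO versus 110 µM thioflavine S; Material: NS3 helicase fragment of HCV; Measured by: Cy5 fluorescence at 0 and 60 min, beacon hairpin quenching; Read-out basis: percent inhibition from t60/t0 fluorescence ratio; Times: reaction time 60 min, 25 °C; Repeats: single replicate; Compound dosing: single dose, 10.9 µM nominal final, DMSO 0.8% final.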
# * = called active by the depositor; x = no result given. Hits are enriched below; roughly 3.1% of the tested compounds scored in any of these assays.
SMILES,SUMO HTRF inh,IMP-1 inh,HCV core dimer,VIM-2 inhibitor,PHOSPHO1 block,HCV NS3 hel inh
CCOc1ccc(Nc2ncnc3c2nnn3Cc2ccccc2)cc1,18,-1,-13,-1,60*,-6
Cc1cc(C(=O)NN)c(C)o1,10,-1,1,-1,61*,-7
CSc1nc2c(c(-c3ccc(O)cc3)c1C#N)CCC2,4,-4,15,7.8*,31,-8
O=C1C(=O)N(Cc2cccs2)c2ccccc21,8,-1,2,0,14,5
CC(C)N(C)CCOC(=O)C1COc2ccccc2O1 (stereo unspecified),20,-3,-2,-3,16,-4
COc1ccc2[nH]cc(CCNC(=O)COc3cc(C)cc4oc(=O)cc(C)c34)c2c1,13,-5,2,-1,23,-6
CC1CN(S(=O)(=O)c2ccccc2)C(C)N1C(=O)N1CCOCC1 (stereo unspecified),2,-1,2,-3,32,6
NC(=O)C[n+]1cccc2ccccc21,30,3,-1,3,94*,-12
CCCCn1c(N)c(N(CC(C)C)C(=O)CC2CCCCC2)c(=O)[nH]c1=O,x,x,-2,x,x,x
CCC(C)(c1nnnn1-c1c(C)cccc1C)N(N=O)c1ccccc1Cl (stereo unspecified),-9,-1,-2,-2,7,1
COc1ccc(/C=c2\s/c(=C(/C#N)C(=O)NCc3ccco3)n(-c3ccccc3)c2=O)cc1,32,-2,58*,0,-6,8
O=C(c1ccco1)N1CCN(c2c([N+](=O)[O-])nn(-c3cccc(Cl)c3)[n+]2[O-])CC1,19,7.8*,2,-3,11,8
CC(=O)c1c(-c2ccc(C)cc2)nc2c3ccccc3ccn12,-8,-3,3,-2,64*,-5
COc1ccc(-n2nc(C(=O)NCC(=O)NCc3ccc(F)cc3)c3ccccc3c2=O)cc1,0,-2,4,-4,52,-1
COc1ccc(S(=O)(=O)C(C#N)c2nc3ccccc3nc2N2CCC(C)CC2)cc1 (stereo unspecified),64,x,8,x,100*,x
CSCCC(NC(=O)c1ccc(Cl)c([N+](=O)[O-])c1)C(=O)N1CCN(C/C=C/c2ccccc2)CC1 (stereo unspecified),x,x,-2,x,x,x
COc1ccccc1NC(=O)c1sc2ncn(CC(=O)Nc3ccccc3)c(=O)c2c1C,51*,-1,16,-2,2,3
O=C(Cn1nc(C(F)F)cc1C(F)F)NNC(=S)Nc1ccc(Cl)cc1,-21,-6,1,-5,100*,3
O=C(N/N=C/c1ccccc1)c1ccc(CN2C(=O)c3cccc4cccc2c34)cc1,50*,-2,13,-1,7,-13
Cc1nnc(SCC(=O)NC(=O)NCc2ccco2)n1Cc1ccccc1,3,-3,62*,-4,40,9
Cc1cccc(OCC(=O)NC(Cc2c[nH]c3ccccc23)C(=O)O)c1C (stereo unspecified),0,-2,20,-2,-4,22
COc1ccc(-c2c(C)nn3c(Cl)c(C)c(C)nc23)cc1,16,-1,2,8.7*,29,-3
COc1cc(C(=O)OC(C)CN2CCCCC2)cc(OC)c1OC (stereo unspecified),4,-4,5,-1,39,0
COc1cccc(NC(=O)C2CCN(C(=O)NC3CCCCC3)CC2)c1,7,-2,-2,-2,63*,0
COc1ccc(C(=O)Nc2nnc(-c3ccco3)s2)cc1,-1,7.3*,3,1,73*,26
SMILES,SUMO HTRF inh,IMP-1 inh,HCV core dimer,VIM-2 inhibitor,PHOSPHO1 block,HCV NS3 hel inh
COC(=O)c1ccc(CSc2nc3ccc(C)cc3[nH]2)o1,0,-4,3,-1,76*,-2
COc1cc(/C=C2/C(=O)NN(c3cccc(C)c3)C2=O)cc([N+](=O)[O-])c1O,9,-3,-9,-4,32,20
CCC1C(=O)NCCN1C(=O)c1cccc(OC2CCN(S(=O)(=O)N(C)C)CC2)c1 (stereo unspecified),x,0,3,0,64*,-3
Clc1ccc(-c2ncc3ccccn23)cc1,-7,-2,11,-3,51,-2
O=C(NCC1CCCO1)c1cc(-c2ccc(F)cc2)no1 (stereo unspecified),5,-2,13,-1,17,3
CCCCn1c(N)c(N(CCOC)C(=O)c2ccc(S(=O)(=O)N3CCC(C)CC3)cc2)c(=O)[nH]c1=O,x,x,-5,x,x,x
CCc1ccc2[nH]c(=O)c(C(c3nnnn3CCOC)N3CCN(c4ccccc4)CC3)cc2c1 (stereo unspecified),17,-3,2,-2,86*,-2
CCNc1ccc(C(=O)NN=C2CCCC2)cc1[N+](=O)[O-],13,-5,3,-6,16,1
CCOC(=O)C1=C(CSc2nc(CC)c(C)cc2C#N)OC(N)=C(C#N)C1c1ccccc1 (stereo unspecified),17,0,22,-1,89*,4
COCC(C)NS(=O)(=O)c1ccc(C(=O)NCCCn2ccc3ccccc32)cc1 (stereo unspecified),0,0,-4,-1,0,-6
Cc1c(Cc2ccccc2)c(=O)oc2cc(OCC(=O)N3CCC(C(N)=O)CC3)ccc12,15,-1,-1,2,-18,-5
COC1=C(Nc2ccccc2)C(=O)c2ccccc2C1=O,78,3,-47,10*,13,8
CCOC(=O)CCCNC(=O)CSc1nnc(-c2ccccc2)c(-c2ccccc2)n1,-6,-3,3,-5,43,2
Cc1nc(NCCN2CCOCC2)c2oc3ccccc3c2n1,17,-3,-3,4,-6,-2
CCc1nc(N2CCN(C(=O)c3ccco3)CC2)c(C#N)c2c1COC(C)(C)C2,3,-2,0,-3,11,-4
C[n+]1ccc(/C=C/c2c[nH]c3ccc(F)cc23)cc1,5,4.6*,x,6,-65,-8
COc1ccc(C(=O)Nc2nnc(SCC(=O)NCc3ccco3)s2)cc1OC,2,-3,3,-1,13,3
O=[N+]([O-])c1ccccc1/C=N/n1c(C2CCCCC2)n[nH]c1=S,0,-5,12,-2,-7,6
Cc1cc(=S)[nH]c2c(C)cccc12,21,-1,-1,0,98*,-1
O=C(COc1cccc(C(F)(F)F)c1)NNC(=O)Cn1c(=O)cnc2ccccc21,x,x,-4,x,x,x
CCc1nnc(NS(=O)(=O)c2ccc(NC(=O)c3ccccc3)cc2)s1,20,-6,0,-3,28,22
O=c1nc(/C=C/c2cc([N+](=O)[O-])ccc2Cl)cc(C(F)(F)F)[nH]1,18,-2,-3,-2,33,10
N#CCC(=O)Nc1ccc(C(=O)N2CCN(S(=O)(=O)c3ccc4ccccc4c3)CC2)cc1,-8,-1,13,-1,38,-5
